Beta apoptosis – beta cell apoptosis inhibition | INS-1E cytokine-induced death, ATP luminescence, 48 h; percent of positive-control rescue, neutral wells zero | protection from apoptosis, % (test concentration not listed) | 300,000 compounds, 0.8% hits;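 active = Every replicate reaches about 75%, or at least half do and their mean reaches it too, limit read from the data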;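 note: higher means more ATP so stronger rescue from cytokine killing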
CHOP inhibitor – inhibitors of CHOP induction in ER stress response. inhibition, % at 10 µM. AID 2732. 220,000 compounds, 3.8% hits. CHO-K1 CHOP-promoter luciferase, tunicamycin-induced, 15-18 h;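 active = compounds that reduced the stress-induced luciferase reporter signal by more than about 70% of percent inhibition, limit read from the data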
CSC inhib – blocks cancer stem cells | cancer stem cell-like cells viability, luminescence | inhibition, % at 7.5 µM | 300,000 compounds, 1.1% hits | AID 2717; in the data active = inhibition above about 75%; tested in HMLE shEcad cells
T cruzi inh – blocks replication of Trypanosoma cruzi. T. cruzi beta-gal in NIH3T3, luminescence, 90 h. inhibition, % (no concentration beside the values). 300,000 compounds, 1.4% hits;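 active = mean inhibition across valid replicates above about 55%, limit read from the data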;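 note: signal also drops with host cell toxicity which is not excluded here; higher percent means less beta-gal luminescence so fewer parasites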
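Read-out: Parasite load inhibition, % | Test system: Mouse NIH/3T3 fibroblasts infected with β-gal-expressing T. cruzi Tulahuen C4 | Amount: 5,000 cells/well | Medium: DMEM, 2% fetal bovine serum | Signal: GalScreen β-gal luminescence, detergent lysis, 60 min | Timing: 3 h attach, ≥90 h co-culture | Also added: Tulahuen C4 trypomastigotes, 5000/well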
NR3A LBD binder – modulates the human NR3A ligand-binding domain; NR3A LBD differential scanning fluorimetry, Tm shift; 0% = protein alone, 100% = glycine-bound protein; Tm shift relative to glycine control, % at 25 µM; 340,000 compounds, 2.5% hits;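 active = melting temperature shift of at least 10% of the positive control shift, at one fixed dose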
PREPL inhibitor – inhibits the human prolyl oligopeptidase-like enzyme; Q4J6C6; 320,000 compounds, 0.68% hits; recombinant PREPL, fluorescence polarization activity-based probe; inhibition, % at 5.96 µM; in the data active = inhibition above about 43%
Target sequence (Q4J6C6 whole entry, looked up): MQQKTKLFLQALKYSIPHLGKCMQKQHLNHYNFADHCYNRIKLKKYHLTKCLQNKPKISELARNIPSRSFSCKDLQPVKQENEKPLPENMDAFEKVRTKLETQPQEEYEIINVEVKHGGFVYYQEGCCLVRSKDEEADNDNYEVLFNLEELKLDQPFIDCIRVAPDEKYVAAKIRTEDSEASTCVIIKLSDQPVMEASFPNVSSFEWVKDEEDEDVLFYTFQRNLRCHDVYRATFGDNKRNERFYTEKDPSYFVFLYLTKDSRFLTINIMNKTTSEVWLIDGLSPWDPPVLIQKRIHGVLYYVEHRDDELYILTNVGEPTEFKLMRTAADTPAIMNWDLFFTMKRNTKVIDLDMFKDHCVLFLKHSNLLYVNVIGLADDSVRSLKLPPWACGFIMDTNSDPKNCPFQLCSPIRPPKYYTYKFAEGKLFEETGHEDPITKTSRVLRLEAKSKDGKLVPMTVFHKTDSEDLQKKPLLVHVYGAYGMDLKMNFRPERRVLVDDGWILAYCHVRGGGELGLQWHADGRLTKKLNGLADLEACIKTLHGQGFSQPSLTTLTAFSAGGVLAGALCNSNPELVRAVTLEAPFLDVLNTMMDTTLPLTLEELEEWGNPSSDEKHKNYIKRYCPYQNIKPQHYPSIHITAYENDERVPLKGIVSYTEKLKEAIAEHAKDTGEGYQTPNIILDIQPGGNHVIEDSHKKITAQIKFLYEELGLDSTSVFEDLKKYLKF
Each line names hits and unclear results; the compound was inactive in the other large screens. This is a sample that favours compounds with a hit; in the whole collection about 6.7% have one here.

COc1cccc(CN(C)C(c2ccccc2)c2ccccc2)c1OC	none (no result: CHOP inhibitor)
O=C(NCCC1CCCCN1S(=O)(=O)c1ccc(F)cc1)C(=O)NCc1cccnc1 (configuration not stated)	none (no result: Beta apoptosis, CHOP inhibitor)
Oc1ccccc1Nc1nc(-c2ccccc2O)nc2ccccc12	NR3A LBD binder 28 (no result: CHOP inhibitor, PREPL inhibitor)
Cc1ccc(NC(C)C(=O)N/N=C/c2c[nH]c3ccccc23)cc1 (configuration not stated)	none
COc1ccc(NC(=O)N[C@@H](CCSC)C(=O)O)cc1OC	none
Cn1cc(C(=O)N2CCc3ccccc32)cn1	none
O=C(C(c1ccccc1)c1ccccc1)N1CCN(Cc2ccc(Br)cc2)CC1	CHOP inhibitor 80.6
COc1ccc2c(Cl)c(C(=O)N/N=C/c3ccncc3)sc2c1	none (no result: CHOP inhibitor)
O=C(Nc1cccc(Br)c1)c1cc2ccccc2o1	NR3A LBD binder 32.0
CCOC(=O)c1cnc(-n2nc(C)cc2C)nc1NC1CCCC1	Beta apoptosis 97
COc1cc2c(cc1NC(=O)Nc1ccc(C)cc1)oc1ccccc12	CSC inhib 88, NR3A LBD binder 29
COc1ccc(S(=O)(=O)Nc2c(C)cc(C)cc2C)c2cccnc12	none (no result: CHOP inhibitor)
CN1CCN(C(=O)CCc2ccc(S(=O)(=O)NC3CCCCC3)cc2)CC1	T cruzi inh 58.9
Cc1ccc2nc(-c3ccc(NC(=O)Cc4cccs4)cc3)[nH]c2c1	CHOP inhibitor 79, NR3A LBD binder 34
CNS(=O)(=O)c1ccc(NS(=O)(=O)c2ccccc2F)cc1	none
C=CCC(C)(NCc1ccccc1)c1ccc(C)cc1 (configuration not stated)	CHOP inhibitor 75.2
Cc1nnc(NC(=O)C2CCN(S(=O)(=O)c3ccc(F)c(Cl)c3)CC2)o1	none (no result: Beta apoptosis, CHOP inhibitor, CSC inhib, T cruzi inh, PREPL inhibitor)
COc1ccc(N2C3=C(CC4=C2CCCC4=O)C(=O)CCC3)cc1	none (no result: CSC inhib)
CCCC(C(=O)O)N1C(=O)/C(=C2\C(=O)N(C)c3ccccc32)SC1=S (configuration not stated)	NR3A LBD binder 26.8 (no result: CHOP inhibitor, T cruzi inh)
Cc1ccc(C(=O)NNC(=S)Nc2cccc(Cl)c2Cl)cc1[N+](=O)[O-]	NR3A LBD binder 18.0
CC1=NN(c2nc(-c3ccc(F)cc3)cs2)C(=O)C1	CSC inhib 85.5
COC(=O)[C@@H]1Cc2c([nH]c3ccccc23)C(C)(C)N1C(=O)CCl	T cruzi inh 62.7 (no result: CHOP inhibitor, PREPL inhibitor)
CCOC(=O)c1c(-c2ccncc2)csc1N	none
O=C(CCc1ccc(Oc2cc([N+](=O)[O-])cc([N+](=O)[O-])c2)cc1)N1CCCCCC1	CSC inhib 95.8, T cruzi inh 67.6
FC(F)Sc1ccc(NC(=S)NC(c2ccccc2)c2ccccc2)cc1	T cruzi inh inconclusive, NR3A LBD binder 28.0
CC(C)(C)c1ccc(-c2nnc(SCCC#N)n2C2CCCC2)cc1	CHOP inhibitor 71.5 (no result: Beta apoptosis)
CC(/C=N/NC(=O)c1cc(-c2ccncc2)nc2ccccc12)=C\c1ccco1	none (no result: CSC inhib)
CCOC(=O)c1ccc(S(=O)(=O)NCCN(CC)CC)cc1	none
NC(N)=NS(=O)(=O)c1ccc(N/C=C\C(=O)c2ccncc2)cc1	NR3A LBD binder 244
O=C(NCc1ccccc1)c1cccc(NC(=O)C2CCCC2)c1	none (no result: Beta apoptosis, CHOP inhibitor, CSC inhib, T cruzi inh, PREPL inhibitor)
O=C(CCCN1C(=O)/C(=C\c2cccs2)SC1=S)Nc1cc([N+](=O)[O-])ccc1O	NR3A LBD binder 23 (no result: CHOP inhibitor)
Cc1cccc(NC(=O)c2nc[nH]c2C(=O)N[C@@H](Cc2ccccc2)C(=O)OC(C)(C)C)c1	CHOP inhibitor 74
Cc1cc2ccccn2c1C(=O)c1ccc([N+](=O)[O-])o1	CSC inhib inconclusive, T cruzi inh 74
CC1=NNC(=O)/C1=C\c1cn(-c2ccccc2)nc1-c1ccccc1	Beta apoptosis 109.1, CHOP inhibitor 108.0
CCOC(=O)N1CCN(C(=O)C2CCC(=O)N(Cc3cccc(C(F)(F)F)c3)C2)CC1 (configuration not stated)	none (no result: CHOP inhibitor)
COc1ccc(/C=N/n2cc(-c3ccc(OC)cc3)nc2N)cc1	CHOP inhibitor 70
CSc1cccc(NC(=O)CN(Cc2ccc(Cl)cc2)S(C)(=O)=O)c1	CHOP inhibitor 93.1
Cc1noc(C)c1S(=O)(=O)Nc1ccc(C(=O)NCc2ccccc2)cc1	none (no result: Beta apoptosis)
Cc1noc2ncnc(Sc3ccc(Br)cc3)c12	T cruzi inh 62
Cc1ccc(/C=N/NS(=O)(=O)c2ccc([N+](=O)[O-])cc2)o1	none
[O-][n+]1onc2c1CCc1c-2nn(-c2ccccc2Cl)[n+]1[O-]	Beta apoptosis 96.1, CHOP inhibitor 96.0
Cc1ccc(C(=O)NNC2=Nc3cccc4cccc2c34)cc1	CHOP inhibitor 89
COc1ccc2ccccc2c1-c1sc(Nc2ccccc2)n[n+]1-c1ccc(F)cc1	T cruzi inh 61 (no result: CHOP inhibitor)
Cc1nc(NC(=O)c2ccc(Cl)cc2)nc2cc3c(cc12)OCO3	none
O=C1N=c2ccccc2=C1c1c(O)n(-c2cccc(F)c2)[nH]c1=O	CHOP inhibitor 73, CSC inhib 83
COc1cccc2sc(NN)nc12	none
CNC(=O)N1c2ccccc2CCc2ccccc21	none (no result: CHOP inhibitor)
Cc1nc(SC2CC(=O)N(c3cc(Cl)cc(Cl)c3)C2=O)nc2c1CCCC2 (configuration not stated)	CHOP inhibitor 95
COC(=O)c1cc(OC(=O)c2ccc(=O)[nH]c2)cc(C(=O)OC)c1	none (no result: CHOP inhibitor)
c1ccc(-c2nc(N3CCOCC3)c3ccccc3n2)nc1	none
O=C(N/N=C/c1cccs1)c1cncc(Br)c1	none
O=[N+]([O-])c1ccc(N2CCOCC2)cc1NC(c1ccccc1)c1ccccc1	none
COc1cc(C(=O)N/N=C/c2sc(N3CCOCC3)nc2-c2ccccc2)cc(OC)c1OC	none
CC(C)CCOC(=O)C[N+](C)(C)CCOC1CC2CCC1(C)C2(C)C (configuration not stated)	T cruzi inh 61
COc1cc(OC)cc(OC(=O)C2CCN(C(=O)c3ccc(F)cc3)CC2)c1	none (no result: CHOP inhibitor)
CCc1ccccc1NC(=O)Nc1cccc(F)c1	none
CCN(CC)CCNc1nc2cc(OC)c(OC)cc2c2nc(-c3ccccc3)nn12	T cruzi inh 64.7 (no result: Beta apoptosis)
CCCCCn1c(=O)c(C(=O)OCC)c(O)c2ccccc21	none
O=C(N/N=C/c1ccc(F)cc1)c1ccc(Br)cc1	none
CCCCn1c(-c2ccc(F)c(F)c2)nc2cc3[nH]c(=O)c(C(C)C)nc3cc21	none (no result: CHOP inhibitor)
CCOC(=O)c1cc2c(=O)n3ccccc3nc2n(C(C)C)c1=NC(=O)c1c(-c2ccccc2Cl)noc1C	T cruzi inh 63.5
COc1ccc(C(=O)Nc2ccc(Cl)cn2)cc1Cl	NR3A LBD binder 30
COc1ccc(S(=O)(=O)N2CCCCC2)cc1C(=O)N1CCCCCC1	none (no result: CHOP inhibitor)
Cn1c(O)c(/C=N/Nc2ccccc2)c(=O)n(C)c1=O	CSC inhib 89
COc1cc2c(cc1NC(=O)Nc1cccc(C)c1)oc1ccccc12	CHOP inhibitor 90, NR3A LBD binder 39
COc1cc2c(cc1NC(=S)Nc1cccc(C)c1)oc1ccccc12	NR3A LBD binder 26, PREPL inhibitor 44

Source: PubChem
